In PMC6350648 (Drug Design, Development and Therapy, 2019):
No end group written: not given here.

Legend:
[1] = tested on: Staphylococcus aureus (NCTC10788); assay: MIC/MBC broth-dilution assay; format: cell-based; conditions: S. aureus NCTC10788, MHB pH 7.4, 512 to 1 µM twofold, 1% DMSO
Outline: (§1)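 Broth dilution was run in Mueller Hinton Broth, pH 7.4, with peptide at final 512 to 1 µM in twofold steps. Peptide stocks were in DMSO, giving final 1% (v/v) DMSO, also used alone as vehicle control. Controls were culture without peptide for growth and fresh MHB as blank. Positive controls were 5 mg/L vancomycin (S. aureus, MRSA, E. faecalis) and 5 mg/L amphotericin B (C. albicans). Five independent experiments were run.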

[2] = tested on: Escherichia coli (NCTC10418); assay: MIC/MBC broth-dilution assay; format: cell-based; conditions: E. coli NCTC10418, MHB pH 7.4, 512 to 1 µM twofold, 1% DMSO
Outline: as §1

[3] = tested on: Candida albicans (NCYC1467); assay: MIC/MBC broth-dilution assay; format: cell-based; conditions: C. albicans NCYC1467, MHB pH 7.4, 512 to 1 µM twofold, 1% DMSO
Outline: as §1

[4] = tested on: methicillin-resistant S. aureus (MRSA) (NCTC12493); assay: MIC/MBC broth-dilution assay; format: cell-based, Staphylococcus aureus; conditions: MHB pH 7.4, 512 to 1 µM twofold, 1% DMSO
Outline: as §1

[5] = tested on: Enterococcus faecalis (NCTC12697); assay: MIC/MBC broth-dilution assay; format: cell-based; conditions: E. faecalis NCTC12697, MHB pH 7.4, 512 to 1 µM twofold, 1% DMSO
Outline: as §1

horse erythrocytes = assay: Hemolysis assay; format: cell-based; conditions: peptides in PBS, 512 to 1 µM, 1% Triton-X100 = 100%
Outline: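 Horse erythrocytes were exposed to peptide in PBS at 512 to 1 µM. Erythrocytes in PBS defined 0% hemolysis and 1% (v/v) Triton X-100 defined 100%. HC50 (µM) was the concentration giving half-maximal hemolysis. Values are the mean with standard error from five independent experiments.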

MDA-MB-435S cells = assay: MTT assay; format: cell-based, human; conditions: MB435s (MDA-MB-435S); peptides in serum-free medium
Outline: (§2)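 For MTT viability, MDA-MB-435S, U251MG, HCT116 and MCF-7 were grown in DMEM, and NCI-H157 and PC-3 in RPMI 1640. All media had 10% FBS and 1% penicillin–streptomycin. Peptides were diluted in serum-free medium. Untreated cells defined 100% viability, and LD50 was the median lethal dose. Values are the mean with standard error from five independent experiments.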

NCI-H157 cells = assay: MTT assay; format: cell-based, human; conditions: peptides in serum-free medium
Outline: as §2

PC-3 cells = assay: MTT assay; format: cell-based, human; conditions: peptides in serum-free medium
Outline: as §2

U251MG cells = assay: MTT assay; format: cell-based, human; conditions: peptides in serum-free medium
Outline: as §2

HCT116 cells = assay: MTT assay; format: cell-based, human; conditions: peptides in serum-free medium
Outline: as §2

MCF-7 cells [6] = assay: MTT assay; format: cell-based, human; conditions: peptides in serum-free medium
Outline: as §2

MCF-7 cells [7] = format: cell-based, human; conditions: MCF-7, 10 µM peptide; 100% = 1% TritonX-100; five replicates
[8] = tested on: selected human cancer cell lines; assay: MTT assay, all cancer cell lines examined; format: cell-based; conditions: all six cancer cell lines
Outline: as §2

| Substance | MBC [1] [µM] | MIC [1] [µM] | MBC [2] [µM] | MIC [2] [µM] | MBC [3] [µM] | MIC [3] [µM] | MBC [4] [µM] | MIC [4] [µM] | MBC [5] [µM] | MIC [5] [µM] | HC50 of hemolysis on erythrocytes (horse erythrocytes) [µM] | LD50 of MTT assays (MDA-MB-435S cells) [µM] | LD50 of MTT assays (NCI-H157 cells) [µM] | LD50 of MTT assays (PC-3 cells) [µM] | LD50 of MTT assays (U251MG cells) [µM] | LD50 of MTT assays (HCT116 cells) [µM] | LD50 of MTT assays (MCF-7 cells [6]) [µM] | LDH release (MCF-7 cells [7]) | LD50 (MTT) for all the cell lines examined [8] [µM] |
| --- | --- | --- | --- | --- | --- | --- | --- | --- | --- | --- | --- | --- | --- | --- | --- | --- | --- | --- | --- |
| FLSLIPKAISAISALINHF-NH2 [PSPHa3] | 2 | 2 | > 512 | > 512 | 4 | 4 | 32 | 32 | 32 | 32 | 9.266 | 3.994 | 2.865 | 9.164 | 10.85 | 11.71 | 10.48 |  |  |
| FLSLIPAAISAVSALANHF-NH2 [PSPHa, Phylloseptin-PHa] | 16 | 8 | > 512 | > 512 | 32 | 32 | 128 | 64 | > 512 | > 512 | 52.17 | 28.48 | 37.61 | 37.96 | 34.67 | 36.64 | 24.05 | not as potent as PSPHa2–5 |  |
| FLSLIPKIISAISALIKHF-NH2 [PSPHa5] | 2 | 2 | > 512 | > 512 | 128 | 32 | 128 | 64 | 32 | 16 | 1.074 | 3.553 | 3.614 | 4.256 | 4.059 | 4.421 | 3.753 |  | < 5 |
| FLSLIPKAISAVSALANHF-NH2 [PSPHa1] | 8 | 8 | 128 | 128 | 32 | 16 | 32 | 16 | 32 | 32 | 197.7 | 32.41 | 41.73 | 32.89 | 33.65 | 35.16 | 45.69 | lowest degree of LDH release |  |
| FLSLIPKIISAISALINHF-NH2 [PSPHa4] | 2 | 2 | > 512 | > 512 | 128 | 32 | 256 | 128 | 64 | 32 | 2.766 | 4.802 | 2.265 | 9.35 | 9.547 | 6.779 | 15.01 |  |  |
| FLSLIPKAISAISALANHF-NH2 [PSPHa2] | 4 | 4 | 128 | 64 | 16 | 8 | 32 | 16 | 64 | 64 | 34.86 | 19.56 | 35.34 | 35.11 | 36.46 | 37.4 | 26.49 |  |  |
